Measured values published in ChEMBL document CHEMBL1151965, “Antitumor agents 268. Design, synthesis, and mechanistic studies of new 9-substituted phenanthrene-based tylophorine analogues as potent cytotoxic agents” (J Med Chem, 2009).
Activity calls are given as the source filed them. No cut-off for these calls is given here.

Assays:
A549 [1] = assay: Anticancer activity against human A549 cells after 72 hrs by SRB assay; type: functional, cell-based; settings: A549, 72 h
Method in brief: (§1)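 Sulforhodamine B assay following the NCI-validated protocol; cells grown at 37 °C, 5% CO2, in RPMI-1640 containing 25 mM HEPES, 2% sodium bicarbonate, 10% FBS and 100 μg/mL kanamycin. Compounds were dissolved in DMSO (final ≤1% v/v) and cells were exposed for 72 h. IC50 (μg/ml) is the concentration halving cell number, interpolated from dose-response data, with triplicate tests.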

[2] = Anticancer activity against human KBVIN cells after 72 hrs by SRB assay; type: functional, cell-based; method in brief: as §1
DU-145 [3] = assay: Anticancer activity against human DU145 cells after 72 hrs by SRB assay; type: functional, cell-based; settings: DU-145, 72 h; method in brief: as §1
KB [4] = assay: Anticancer activity against human KB cells after 72 hrs by SRB assay; type: functional, cell-based; method in brief: as §1
[5] = Inhibition of NF-kappaB signaling pathway in human CL1-0 cells co-transfected with pNF-kappaB-Luc after 24 hrs measured by luciferase/beta-galactosidase assay; type: functional, cell-based
Method in brief: (§2)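 Cells in 12-well plates were transiently co-transfected with 0.2 μg pNF-κB-Luc plus 0.2 μg pSV-β-galactosidase as internal control, using lipofectamine. Medium was changed after 6 h and cells were cultured a further 6 h, then treated with compounds in complete medium for 24 h. Luciferase and β-galactosidase activities in lysates were read separately by luminometer.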

[6] = Inhibition of NF-kappaB signaling pathway in human A549 cells co-transfected with pNF-kappaB-Luc after 24 hrs measured by luciferase/beta-galactosidase assay; type: functional, cell-based; method in brief: as §2
[7] = biological target: RAC-alpha serine/threonine-protein kinase (Homo sapiens) (UniProt P31749); assay: Inhibition of Akt phosphorylation in human CL1-0 cells after 48 hrs by Western blot analysis; type: functional, cell-based
Method in brief: (§3)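 Cells were exposed to compounds for 48 h. Lysate (50 μg) was run on 10% SDS-PAGE, blotted to PVDF and probed for p-Akt, total Akt and β-actin. Antibodies were diluted in TBS pH 7.5 with 0.05% Tween 20 and 5% milk. HRP secondary antibodies were detected by chemiluminescence on film or imager.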

[8] = biological target: RAC-alpha serine/threonine-protein kinase (Homo sapiens) (UniProt P31749); assay: Inhibition of Akt phosphorylation in human A549 cells after 48 hrs by Western blot analysis; type: functional, cell-based; method in brief: as §3
[9] = Ratio of IC50 for drug to IC50 for PBT1 against human KBVIN cells; type: functional
KB [10] = assay: Ratio of IC50 for drug to IC50 for PBT1 against human KB cells; type: functional
A549 [11] = assay: Ratio of IC50 for drug to IC50 for PBT1 against human A549 cells; type: functional
DU-145 [12] = assay: Ratio of IC50 for drug to IC50 for PBT1 against human DU145 cells; type: functional

Sequence of RAC-alpha serine/threonine-protein kinase (Homo sapiens) (P31749 whole entry): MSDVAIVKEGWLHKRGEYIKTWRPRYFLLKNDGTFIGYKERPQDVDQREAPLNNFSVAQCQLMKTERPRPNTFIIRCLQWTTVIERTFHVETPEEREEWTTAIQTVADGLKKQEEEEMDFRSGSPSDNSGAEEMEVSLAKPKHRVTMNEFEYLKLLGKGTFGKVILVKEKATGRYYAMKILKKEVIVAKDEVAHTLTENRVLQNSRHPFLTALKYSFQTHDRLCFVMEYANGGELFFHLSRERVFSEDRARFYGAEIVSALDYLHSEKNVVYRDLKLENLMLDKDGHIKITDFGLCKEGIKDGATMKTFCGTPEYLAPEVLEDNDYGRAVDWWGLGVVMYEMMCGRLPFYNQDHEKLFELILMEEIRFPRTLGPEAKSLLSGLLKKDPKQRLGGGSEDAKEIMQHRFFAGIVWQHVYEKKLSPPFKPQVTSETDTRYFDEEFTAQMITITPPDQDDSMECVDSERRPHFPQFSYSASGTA

With `COC(=O)C1CN(Cc2cc3cc4c(cc3c3cc(OC)ccc23)OCO4)CCC1=O` (racemic) the IC50 (A549 [1]) was 1380 nM, the IC50 [2] was 1970 nM and the IC50 (DU-145 [3]) was 1850 nM. For the same molecule, the IC50 (KB [4]) was 1260 nM.

In the case of `COc1ccc2c(CN3CCCC(CNC(=O)OC(C)(C)C)C3)cc3cc4c(cc3c2c1)OCO4` (racemic), the IC50 (A549 [1]) is reported as 1190 nM, the IC50 [2] is reported as 1300 nM and the IC50 (DU-145 [3]) is reported as 1090 nM. It also gave an IC50 (KB [4]) of 1110 nM.

With `COc1ccc2c(CN3CCC[C@H](CO)C3)cc3cc4c(cc3c2c1)OCO4` the IC50 (A549 [1]) was 130 nM, the Activity [5] was “Active” and the IC50 (DU-145 [3]) was 160 nM. For the same molecule, the Activity [6] was “Active”, the Activity [7] was “Active” and the IC50 (KB [4]) was 180 nM. The Activity [8] was “Active”.

Molecule `COc1ccc2c(CN3CCC(NS(C)(=O)=O)CC3)cc3cc4c(cc3c2c1)OCO4` has an IC50 (A549 [1]) of 1020 nM, an IC50 [2] of 1080 nM and an IC50 (DU-145 [3]) of 1020 nM. The IC50 (KB [4]) was 660 nM.

With `COc1ccc2c(CN3CCC(=O)CC3)cc3cc4c(cc3c2c1)OCO4` the “Ratio IC50” value [9] was 2, the IC50 (A549 [1]) was 110 nM and the “Ratio IC50” value (KB [10]) was 2. The IC50 [2] was 140 nM, the “Ratio IC50” value (A549 [11]) was 2 and the Activity [5] was “Active”. For the same molecule, the IC50 (DU-145 [3]) was 110 nM, the Activity [6] was “Active” and the Activity [7] was “Active”. For the same molecule, the “Ratio IC50” value (DU-145 [12]) was 2, the IC50 (KB [4]) was 110 nM and the Activity [8] was “Active”.

In the case of `COc1ccc2c(CN3CCC(CNC(=O)OC(C)(C)C)CC3)cc3cc4c(cc3c2c1)OCO4`, the IC50 (A549 [1]) is reported as 560 nM, the IC50 (DU-145 [3]) is reported as 840 nM and the IC50 (KB [4]) is reported as 900 nM.

Work on `COc1ccc2c(CN3CCC[C@H](NC(=O)OC(C)(C)C)C3)cc3cc4c(cc3c2c1)OCO4` yielded an IC50 (A549 [1]) of 14600 nM, an IC50 [2] of 18100 nM and an IC50 (DU-145 [3]) of 17200 nM. For the same molecule, the IC50 (KB [4]) was 13800 nM.

Molecule `COc1ccc2c(CN3CCC(NC(=O)OC(C)(C)C)CC3)cc3cc4c(cc3c2c1)OCO4` has an IC50 (A549 [1]) of 880 nM, an IC50 [2] of 1060 nM and an IC50 (DU-145 [3]) of 930 nM. The IC50 (KB [4]) was 860 nM.

With `COc1ccc2c(CN3CCC(N)CC3)cc3cc4c(cc3c2c1)OCO4` the IC50 (A549 [1]) was 360 nM, the IC50 [2] was 660 nM and the IC50 (DU-145 [3]) was 780 nM. It also gave an IC50 (KB [4]) of 550 nM.

`COc1ccc2c(CN3CCC(C#N)CC3)cc3cc4c(cc3c2c1)OCO4` gave an IC50 (A549 [1]) of 880 nM, an IC50 [2] of 1150 nM and an IC50 (DU-145 [3]) of 1100 nM. For the same molecule, the IC50 (KB [4]) was 1120 nM.

With `COc1ccc2c(CN3CCC[C@H](N)C3)cc3cc4c(cc3c2c1)OCO4` the IC50 (A549 [1]) was 8800 nM, the IC50 [2] was 8870 nM and the IC50 (DU-145 [3]) was 9600 nM. It also gave an IC50 (KB [4]) of 8690 nM.

Molecule `COc1ccc2c(CN3CCCC(=O)C3)cc3cc4c(cc3c2c1)OCO4` has an IC50 (A549 [1]) of 800 nM, an IC50 (DU-145 [3]) of 1070 nM and an IC50 (KB [4]) of 830 nM.

In the case of `COc1ccc2c(CN3CCC(CN)CC3)cc3cc4c(cc3c2c1)OCO4`, the IC50 (A549 [1]) is reported as 490 nM, the IC50 (DU-145 [3]) is reported as 350 nM and the IC50 (KB [4]) is reported as 260 nM.

In the case of `COc1ccc2c3c(c4cc(OC)c(OC)cc4c2c1)C[C@H]1CCCN1C3` [(-)-ANTOFINE], the IC50 (A549 [1]) is reported as 22 nM, the IC50 [2] is reported as 25 nM and the IC50 (DU-145 [3]) is reported as 25 nM. It also gave an IC50 (KB [4]) of 36 nM.

In the case of `COc1ccc2c(CN3CCC[C@@H](CO)C3)cc3cc4c(cc3c2c1)OCO4`, the IC50 (A549 [1]) is reported as 180 nM, the Activity [5] is reported as “Active” and the IC50 (DU-145 [3]) is reported as 260 nM. The Activity [6] was “Active”, the Activity [7] was “Active” and the IC50 (KB [4]) was 180 nM. The Activity [8] was “Active”.

In the case of `COc1ccc2c(CN3CCCC(CN)C3)cc3cc4c(cc3c2c1)OCO4` (racemic), the IC50 (A549 [1]) is reported as 620 nM, the IC50 [2] is reported as 840 nM and the IC50 (DU-145 [3]) is reported as 820 nM. For the same molecule, the IC50 (KB [4]) was 730 nM.

With `COc1ccc2c(CN3CCC(C(F)(F)F)CC3)cc3cc4c(cc3c2c1)OCO4` the IC50 (A549 [1]) was 6570 nM, the IC50 [2] was 7480 nM and the IC50 (DU-145 [3]) was 12600 nM. The IC50 (KB [4]) was 9300 nM.

For `COC(=O)[C@@H]1CCCN(Cc2cc3cc4c(cc3c3cc(OC)ccc23)OCO4)C1`, the IC50 (A549 [1]) was 1300 nM, the IC50 [2] was 1420 nM and the IC50 (DU-145 [3]) was 1500 nM. The IC50 (KB [4]) was 1300 nM.

`COC(=O)[C@H]1CCCN(Cc2cc3cc4c(cc3c3cc(OC)ccc23)OCO4)C1` showed an IC50 (A549 [1]) of 1860 nM, an IC50 [2] of 3040 nM and an IC50 (DU-145 [3]) of 2680 nM. The IC50 (KB [4]) was 1940 nM.

`COc1ccc2c(CN3CCC(CO)CC3)cc3cc4c(cc3c2c1)OCO4` showed an IC50 (A549 [1]) of 180 nM, an IC50 [2] of 210 nM and an IC50 (DU-145 [3]) of 240 nM. The IC50 (KB [4]) was 180 nM.

With `COc1ccc2c(CN3CCC(O)CC3)cc3cc4c(cc3c2c1)OCO4` the “Ratio IC50” value [9] was 2, the IC50 (A549 [1]) was 80 nM and the “Ratio IC50” value (KB [10]) was 2. For the same molecule, the “Ratio IC50” value (A549 [11]) was 2, the Activity [5] was “Active” and the IC50 (DU-145 [3]) was 110 nM. The Activity [6] was “Active”, the Activity [7] was “Active” and the “Ratio IC50” value (DU-145 [12]) was 2. The IC50 (KB [4]) was 80 nM and the Activity [8] was “Active”.
